Experimental data of several laboratories.
Cell line: SK-OV-3

CCN1CCN(Cc2ccc(Nc3ncc(F)c(-c4cc(F)c5nc(C)n(C(C)C)c5c4)n3)nc2)CC1 — IC50 (cell growth or viability; CCK-8): 1.62 µM
S=C([S][Au-][P+](CCCCCC[P+]([Au-][S]C(=S)n1cccn1)(c1ccccc1)c1ccccc1)(c1ccccc1)c1ccccc1)n1cccn1 — GI50 (cell growth or viability): 2.06 µM
NC(=O)c1cccc2cn(-c3ccc([C@@H]4CCCNC4)cc3)nc12 — IC50 (colony formation): 5.34 µM
O=C1Nc2ccccc2C1=NNc1nnc2n1N=C(c1ccccc1)CS2 — inhibition (cell growth or viability; SRB; 10 µM): 11%
C[C@]12CC[C@@H]3c4ccc(O)cc4CC[C@H]3[C@@H]1CC[C@@H]2O — EC90 (cell growth or viability; ATP luminescence; 72 h): 56.8 µM
COc1cc(CNC(=O)CCCC/C=C/C(C)C)ccc1OCc1cn(-c2ccc(C(F)(F)F)cc2)nn1 — IC50 (cell growth or viability; SRB): 10.6 µM
Cc1ccc(-c2ccc(O)cc2)c(C(=C2C=CC(=O)C=C2)c2ccc(O)cc2)c1C#Cc1ccc(O)cc1 — IC50 (cell growth or viability; MTT; 48 h): 18.6 µM
COc1ccc(C(=O)/C=C/c2ccc3ccccc3c2)cc1S(N)(=O)=O — inhibition (cell growth or viability; SRB; 10 µM): 77%
COc1cc(CNC(=O)CCCC/C=C/C(C)C)ccc1OCc1cn(-c2ccc(C#N)cc2)nn1 — IC50 (cell growth or viability; SRB): 32.5 µM
COc1ccc(C(=O)/C=C/c2cccc(Cl)c2)cc1S(N)(=O)=O — GI50 (cell growth or viability; SRB; 48 h): 6.2 µM
OCc1ccc2c(c1C#Cc1ccc(O)cc1)C(c1ccc(O)cc1)(c1ccc(O)cc1)c1cc(O)ccc1-2 — IC50 (cell growth or viability; MTT; 48 h): > 50 µM
COc1ccc(C(=O)/C=C/c2ccccc2Br)cc1S(N)(=O)=O — inhibition (cell growth or viability; SRB; 10 µM): 30%
COc1cc(-c2ccc(-c3ccc(C(=N)N)nc3)s2)cc(OC)c1OC — GI50 (cell growth or viability; SRB): 13.1 µM
COc1ccc(C(=O)/C=C/c2c(F)cccc2Cl)cc1S(N)(=O)=O — inhibition (cell growth or viability; SRB; 10 µM): 73%
COc1cccc(Oc2ccccc2NC(=O)CNC(=O)c2cccc3ccccc23)c1 — GI50 (cell growth or viability; SRB; 48 h): 0.49 µM
COc1ccc(C(=O)/C=C/c2ccc(Cl)c(Cl)c2)cc1S(N)(=O)=O — inhibition (cell growth or viability; SRB; 10 µM): 48%
O=C(c1cc(Cc2n[nH]c(=O)c3ccccc23)ccc1F)N1CCN(C(=O)C2CC2)CC1 — IC50 (colony formation): 2.63 µM
COc1ccc(C(=O)/C=C/c2cccc(Br)c2)cc1S(N)(=O)=O — GI50 (cell growth or viability; SRB; 48 h): 4.1 µM
CC(C)C[C@H](NC(=O)[C@H](Cc1ccccc1)NC(=O)c1cnccn1)B(O)O — IC50 (cell growth or viability; ATP luminescence): 0.025 µM
